Results on 2 compounds are retold here after ChEMBL document CHEMBL4316610, “Synthesis and Biological Studies of (+)-Liquiditerpenoic Acid A (Abietopinoic Acid) and Representative Analogues: SAR Studies” (J Nat Prod, 2019).

The target of data set [1] is T1, GABA-A receptor; alpha-1/beta-2/gamma-2 (Homo sapiens) (UniProt P14867+P47870+P18507). In words: Modulation of recombinant wild type GABAA receptor alpha1beta2gamma2S (unknown origin) expressed in Xenopus laevis oocytes assessed as increase in GABA-evoked chloride current at 100 uM at -70 mV holding potential by two-microelectrode voltage clamp assay relative to control. It is filed as cell-based. In short, it runs like this: (§1)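 Two-microelectrode voltage clamp at -70 mV on Xenopus laevis oocytes expressing α1β2γ2S GABA-A receptors. GABA EC5 (4-5 μM), set individually for each oocyte, applied for 20 s alone, then co-applied with compound at 10 or 100 μM. Potentiation of GABA-evoked current is reported. Dehydroabietic acid served as positive control. Mean ± SEM from at least three oocytes and two oocyte batches.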

Data set [2] deals with T1, GABA-A receptor; alpha-1/beta-2/gamma-2 (Homo sapiens). In words: Modulation of recombinant wild type GABAA receptor alpha1beta2gamma2S (unknown origin) expressed in Xenopus laevis oocytes assessed as increase in GABA-evoked chloride current at 10 uM at -70 mV holding potential by two-microelectrode voltage clamp assay relative to control. It is filed as cell-based. In outline: as §1

Data set [3] addresses T2, GABA-A receptor; alpha-1/beta-2/gamma-2 (Homo sapiens, UniProt P14867+P18507+P47870).
T2 sequence (P14867 whole entry): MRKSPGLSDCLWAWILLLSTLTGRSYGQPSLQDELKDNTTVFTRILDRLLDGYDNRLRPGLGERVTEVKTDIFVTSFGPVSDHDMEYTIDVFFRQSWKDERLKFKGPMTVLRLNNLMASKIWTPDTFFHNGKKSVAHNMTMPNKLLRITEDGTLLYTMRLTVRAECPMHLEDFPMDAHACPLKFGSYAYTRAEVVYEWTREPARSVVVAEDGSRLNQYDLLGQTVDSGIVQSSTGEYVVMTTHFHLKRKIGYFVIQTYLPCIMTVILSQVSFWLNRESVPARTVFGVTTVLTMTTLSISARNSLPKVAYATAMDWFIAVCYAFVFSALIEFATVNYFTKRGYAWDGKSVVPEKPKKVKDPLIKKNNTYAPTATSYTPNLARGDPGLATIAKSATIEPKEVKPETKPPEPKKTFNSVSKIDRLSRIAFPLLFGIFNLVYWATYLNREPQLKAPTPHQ
T2 sequence (P47870 whole entry): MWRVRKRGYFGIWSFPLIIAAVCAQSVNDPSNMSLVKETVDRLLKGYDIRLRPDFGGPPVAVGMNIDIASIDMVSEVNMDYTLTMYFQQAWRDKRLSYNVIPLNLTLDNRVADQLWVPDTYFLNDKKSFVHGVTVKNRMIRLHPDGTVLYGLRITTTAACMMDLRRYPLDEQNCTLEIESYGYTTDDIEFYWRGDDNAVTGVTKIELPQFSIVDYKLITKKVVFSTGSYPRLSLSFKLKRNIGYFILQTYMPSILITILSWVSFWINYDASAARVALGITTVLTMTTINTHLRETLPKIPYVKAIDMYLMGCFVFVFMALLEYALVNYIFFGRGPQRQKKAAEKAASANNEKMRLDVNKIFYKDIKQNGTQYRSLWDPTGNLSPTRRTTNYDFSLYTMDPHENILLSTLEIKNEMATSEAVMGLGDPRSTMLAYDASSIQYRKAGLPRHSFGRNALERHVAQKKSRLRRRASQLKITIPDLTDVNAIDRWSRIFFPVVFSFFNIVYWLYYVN
T2 sequence (P18507 whole entry): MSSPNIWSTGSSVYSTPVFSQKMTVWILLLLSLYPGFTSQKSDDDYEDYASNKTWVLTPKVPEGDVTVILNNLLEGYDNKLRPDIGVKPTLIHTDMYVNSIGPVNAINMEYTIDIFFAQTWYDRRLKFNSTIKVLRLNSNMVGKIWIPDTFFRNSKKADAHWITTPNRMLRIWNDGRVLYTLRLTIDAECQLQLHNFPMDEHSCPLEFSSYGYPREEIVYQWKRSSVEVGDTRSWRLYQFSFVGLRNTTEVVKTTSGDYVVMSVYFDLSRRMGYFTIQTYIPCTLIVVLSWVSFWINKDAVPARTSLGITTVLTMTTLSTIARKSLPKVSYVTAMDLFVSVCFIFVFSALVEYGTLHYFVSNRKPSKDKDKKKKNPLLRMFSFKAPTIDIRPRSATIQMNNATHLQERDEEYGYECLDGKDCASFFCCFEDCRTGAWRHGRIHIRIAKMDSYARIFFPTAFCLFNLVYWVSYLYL
In words: (§2) Modulation of recombinant wild type GABAA receptor alpha1beta2gamma2S (unknown origin) expressed in Xenopus laevis oocytes assessed as increase in GABA-evoked chloride current at -70 mV holding potential by two-microelectrode voltage clamp assay. It is filed as cell-based. In short, it runs like this: (§3)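 Two-microelectrode voltage clamp of Xenopus laevis oocytes expressing α1β2γ2S GABA_A receptors, held at -70 mV. GABA EC5 (4-5 μM), determined individually for each oocyte, applied for 20 s alone or co-applied with compound at 10 and 100 μM; potentiation of GABA-evoked current measured. Dehydroabietic acid as positive control; mean ± SEM from at least three oocytes and two oocyte batches.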

The target of data set [4] is T1, GABA-A receptor; alpha-1/beta-2/gamma-2 (Homo sapiens). Described as §2. The class given is cell-based. In outline:
as §3

Data set [5] is described as follows: Selectivity index, ratio of CC50 for mouse J774 cells to IC50 for Leishmania donovani MHOM/IN/80/DD8 promastigotes. It is filed as toxicity. The note with it: read-out: Ratio CC50/IC50.
A short description of data set [6]: Selectivity index, ratio of CC50 for mouse J774 cells to IC50 for Leishmania infantum MCAN/ES/96/BCN150 amastigotes infected in mouse J774 cells. It is filed as toxicity, cell-based. The note with it: read-out: Ratio CC50/IC50. In outline: (§4)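 CC50: concentration giving 50% reduction of viability in treated cells relative to untreated; IC50: concentration giving 50% reduction in parasites; SI = CC50/IC50.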

Data set [7] is described as follows: Selectivity index, ratio of CC50 for mouse J774 cells to IC50 for Leishmania amazonensis MHOM/Br/79/Mari promastigotes. The class given is toxicity. The note with it: read-out: Ratio CC50/IC50.
Data set [8] can be described thus: Selectivity index, ratio of CC50 for mouse J774 cells to IC50 for Leishmania amazonensis MHOM/Br/79/Mari amastigotes infected in mouse J774 cells. Conditions: read-out: Ratio CC50/IC50. It is filed as toxicity, cell-based. In outline: as §4
The next data set relates to SW1573. In words: Antiproliferative activity against human SW1573 cells after 48 hrs by SRB assay. It is filed as functional. Conditions: SW1573, 48 h.
The next data set has as its system HeLa. In words: Antiproliferative activity against human HeLa cells after 48 hrs by SRB assay. It is filed as functional.
A further data set has as its system WiDr. Kind of data set: Antiproliferative activity against human WiDr cells after 48 hrs by SRB assay. The class given is functional.
For data set [9], the system named is Leishmania amazonensis. Kind of data set: Antileishmanial activity against Leishmania amazonensis MHOM/Br/79/Mari amastigotes infected in mouse J774 cells after 48 hrs by resazurin dye-based fluorometric analysis. The note with it: J774, 48 h. The class given is functional, organism-based.
The subject of a further data set is Leishmania donovani. In words: Antileishmanial activity against Leishmania donovani MHOM/IN/80/DD8 promastigotes after 48 hrs by resazurin dye-based fluorometric analysis. The class given is functional, organism-based. The note with it: Leishmania donovani, MHOM/IN/80/DD8, 48 h. In outline:
(§5)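 The IC50 is taken as the compound concentration giving a 50% reduction in parasites, reported with SD.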

For data set [10], the system named is Leishmania amazonensis. Kind of data set: Antileishmanial activity against Leishmania amazonensis MHOM/Br/79/Mari promastigotes after 48 hrs by resazurin dye-based fluorometric analysis. The class given is functional, organism-based. Conditions: Leishmania amazonensis, MHOM/Br/79/Mari, 48 h; read-out: IC50. In short, it runs like this: as §5
For another data set, the system named is Leishmania guyanensis. Kind of data set: Antileishmanial activity against Leishmania guyanensis 141/93 promastigotes after 48 hrs by resazurin dye-based fluorometric analysis. The class given is functional, organism-based. Conditions: Leishmania guyanensis, 141/93, 48 h; read-out: IC50. In short, it runs like this: as §5
The subject of another data set is T47D. Kind of data set: Antiproliferative activity against human T47D cells after 48 hrs by SRB assay. The class given is functional.
Data set [11] can be described thus: Cytotoxicity against mouse J774 cells assessed as reduction in cell viability after 48 hrs by resazurin dye-based fluorometric analysis. In outline:
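The CC50 is taken as the concentration giving a 50% reduction in cell viability of treated cultures compared with untreated cells.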

The test system of data set [12] is Leishmania infantum. In words: Antileishmanial activity against Leishmania infantum MCAN/ES/96/BCN150 promastigotes after 48 hrs by resazurin dye-based fluorometric analysis. The class given is functional, organism-based. The note with it: Leishmania infantum, MCAN/ES/96/BCN150, 48 h; read-out: IC50. In outline:
as §5

The test system of data set [13] is Leishmania infantum. In words: Antileishmanial activity against Leishmania infantum MCAN/ES/96/BCN150 amastigotes infected in mouse J774 cells after 48 hrs by resazurin dye-based fluorometric analysis. It is filed as functional, organism-based. The note with it: MCAN/ES/96/BCN150, J774, 48 h.
A further data set deals with HBL-100. Kind of data set: Antiproliferative activity against human HBL100 cells after 48 hrs by SRB assay. It is filed as functional. Conditions: HBL-100, 48 h.
A short description of data set [14]: Selectivity index, ratio of CC50 for mouse J774 cells to IC50 for Leishmania infantum MCAN/ES/96/BCN150 promastigotes. It is filed as toxicity. Conditions: read-out: Ratio CC50/IC50.
Data set [15] in a line: Selectivity index, ratio of CC50 for mouse J774 cells to IC50 for Leishmania guyanensis 141/93 promastigotes. The class given is toxicity. Conditions: read-out: Ratio CC50/IC50.
The test system of the next data set is A549. Kind of data set: Antiproliferative activity against human A549 cells after 48 hrs by SRB assay. It is filed as functional. The note with it: A549, 48 h.

Regarding `CC(C)C1=CC2=CC[C@H]3[C@](C)(C(=O)O)CCC[C@]3(C)C2CC1` (stereo partly specified), the Activity was 841% in data set [1] and 187% in data set [2]. In addition, the EC50 in data set [3] was determined as 8.7 µM. Further, the Emax in data set [4] came to 398%.
Turning to `COC(=O)[C@]1(C)CCC[C@]2(C)c3cc(C(C)=O)c(C(C)C)cc3CC[C@@H]12`, the selectivity ratio in [5] was 8.8; in [6] it was 3.5; in data set [7], 11.2; in data set [8] it was 4.1; in [14], 51.8; in [15], 9.1. The results for the Activity in [1] and in data set [2] were -2.9% and 2.7%, respectively. Further, the GI50 is 11 µM in the data set with SW1573; 11 µM with HeLa; 17 µM with WiDr; 10 µM in the data set with T47D; 15 µM in the data set with HBL-100; 18 µM in the data set on A549. The IC50 with Leishmania amazonensis [9] was 31.4 µM; in the data set with Leishmania donovani (read-out: IC50) it was 14.8 µM; in the data set on Leishmania donovani (read-out: log(1/IC50) (converted)), 14.8 µM; with Leishmania amazonensis [10], 11.6 µM; in the data set with Leishmania guyanensis, 14.2 µM; with Leishmania infantum [12], 2.5 µM. In addition, the IC50 in the data set with Leishmania infantum [13] was 37.2 µM. The CC50 at 48 h in [11] was 130 µM.
